Tests used:
lizara = assay: Potency in the lizard (Anolis carolinensis) skin bioassay relative to alpha-MSH; type: functional
Outline: (§1)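 In vitro Anolis carolinensis skin bioassay scoring melanosome dispersion as skin darkening. Solutions were made by serial dilution from a 10⁻⁴ M stock. Potency was calculated along the linear portion of the dose-response curve and standardized to α-MSH = 1.00.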

frog = assay: Potency in the frog (Rana pipiens) skin bioassay relative to alpha-MSH; type: functional
Outline: as §1, with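 “Rana pipiens” for “Anolis carolinensis”, “stock. Responses are the mean ± SE of 6 or more skins.” for “stock.”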

| Structure (SMILES) | Potency (lizara) | Potency (frog) |
| --- | --- | --- |
| CC(=O)N[C@H]1CSSC[C@@H](C(=O)N[C@@H](CCCCN)C(N)=O)NC(=O)[C@H](Cc2c[nH]c3ccccc23)NC(=O)[C@H](CCCN=C(N)N)NC(=O)[C@@H](Cc2ccccc2)NC(=O)[C@H](Cc2c[nH]cn2)NC(=O)[C@H](CCC(=O)O)NC1=O | 3 | 2.5 |
| CC(=O)N[C@H]1CSSC[C@@H](C(N)=O)NC(=O)[C@H](Cc2c[nH]c3ccccc23)NC(=O)[C@H](CCCN=C(N)N)NC(=O)[C@@H](Cc2ccccc2)NC(=O)[C@H](Cc2c[nH]cn2)NC(=O)[C@H](CCC(=O)O)NC1=O | 0.5 | 0.75 |
| CC(=O)N[C@@H](CO)C(=O)N[C@@H](Cc1ccc(O)cc1)C(=O)N[C@@H](CO)C(=O)N[C@H]1CSSC[C@@H](C(=O)N[C@@H](CCCCN)C(=O)N2CCC[C@H]2C(=O)N[C@H](C(N)=O)C(C)C)NC(=O)[C@H](Cc2c[nH]c3ccccc23)NC(=O)[C@@H](CCCN=C(N)N)NC(=O)[C@H](Cc2ccccc2)NC(=O)[C@@H](Cc2c[nH]cn2)NC(=O)[C@H](CCC(=O)O)NC1=O | 2 | 10 |
| CC(=O)N[C@H]1CSSC[C@@H](C(=O)N[C@@H](CCCCN)C(N)=O)NC(=O)[C@H](Cc2c[nH]c3ccccc23)NC(=O)[C@H](CCCN=C(N)N)NC(=O)[C@H](Cc2ccccc2)NC(=O)[C@H](Cc2c[nH]cn2)NC(=O)[C@H](CCC(=O)O)NC1=O | 0.07 | 0.16 |
| CC(=O)N[C@H]1CSSC[C@@H](C(N)=O)NC(=O)[C@H](Cc2c[nH]c3ccccc23)NC(=O)[C@H](CCCN=C(N)N)NC(=O)[C@H](Cc2ccccc2)NC(=O)[C@H](Cc2c[nH]cn2)NC(=O)[C@H](CCC(=O)O)NC1=O | 0.003 | 0.06 |

From ChEMBL document CHEMBL1122990, “Cyclic melanotropins. 9. 7-D-Phenylalanine analogues of the active-site sequence” (J Med Chem, 1985)
